Reference: ChEMBL document CHEMBL1773060, “Two-step synthesis of novel, bioactive derivatives of the ubiquitous cofactor nicotinamide adenine dinucleotide (NAD)” (J Med Chem, 2011)

Each molecule was assayed against T1, NAD-dependent protein deacetylase sirtuin-1 (Homo sapiens, UniProt Q96EB6) (assay: Inhibition of human recombinant GST-tagged SIRT1 after 4 hrs by homogeneous fluorescent deacetylase assay).
T1 sequence (Q96EB6 whole entry): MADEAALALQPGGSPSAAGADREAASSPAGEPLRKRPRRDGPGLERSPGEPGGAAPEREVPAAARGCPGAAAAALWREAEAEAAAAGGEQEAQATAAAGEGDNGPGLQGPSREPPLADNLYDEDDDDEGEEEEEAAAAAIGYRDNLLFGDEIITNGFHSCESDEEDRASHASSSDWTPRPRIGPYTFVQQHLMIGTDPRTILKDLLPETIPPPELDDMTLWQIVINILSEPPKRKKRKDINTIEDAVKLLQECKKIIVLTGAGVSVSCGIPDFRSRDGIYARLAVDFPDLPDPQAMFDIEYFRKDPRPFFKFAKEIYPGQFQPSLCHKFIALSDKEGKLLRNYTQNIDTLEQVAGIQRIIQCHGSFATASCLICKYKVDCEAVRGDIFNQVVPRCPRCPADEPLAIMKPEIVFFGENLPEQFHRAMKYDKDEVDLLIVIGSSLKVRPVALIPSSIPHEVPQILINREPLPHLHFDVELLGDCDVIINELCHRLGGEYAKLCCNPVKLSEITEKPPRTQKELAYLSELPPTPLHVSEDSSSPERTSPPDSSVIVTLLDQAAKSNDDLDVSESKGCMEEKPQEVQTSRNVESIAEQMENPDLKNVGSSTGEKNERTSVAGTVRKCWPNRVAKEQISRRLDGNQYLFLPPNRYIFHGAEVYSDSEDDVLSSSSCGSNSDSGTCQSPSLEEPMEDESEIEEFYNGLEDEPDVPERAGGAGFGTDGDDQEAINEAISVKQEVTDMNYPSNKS
Summary of the method: (§1)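 Recombinant enzyme incubated with Z-(Ac)Lys-AMC (10.5 μM), NAD (500 μM) and inhibitor added from DMSO stock, 4 h at 37 °C. Enzyme amount set for 10–30% substrate conversion without inhibitor. Trypsin (1 mg/mL) plus nicotinamide (8 mM) added, 20 min at 37 °C. Fluorescence read at ex 390/em 460 nm. Inhibition calculated from remaining substrate versus no-inhibitor control. Run at least in duplicate.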

Row | IC50 [µM] | Structure (SMILES)
1 | 31 | Nc1ncnc2c1nc(-c1ccccc1)n2[C@@H]1O[C@H](COP(=O)(O)O)[C@@H](O)[C@H]1O

What follows are molecules tested against T2, NAD-dependent protein deacetylase sirtuin-2 (Homo sapiens, UniProt Q8IXJ6) (assay: Inhibition of human recombinant N-terminally His6-tagged SIRT2 after 4 hrs by homogeneous fluorescent deacetylase assay).
T2 sequence (Q8IXJ6 whole entry): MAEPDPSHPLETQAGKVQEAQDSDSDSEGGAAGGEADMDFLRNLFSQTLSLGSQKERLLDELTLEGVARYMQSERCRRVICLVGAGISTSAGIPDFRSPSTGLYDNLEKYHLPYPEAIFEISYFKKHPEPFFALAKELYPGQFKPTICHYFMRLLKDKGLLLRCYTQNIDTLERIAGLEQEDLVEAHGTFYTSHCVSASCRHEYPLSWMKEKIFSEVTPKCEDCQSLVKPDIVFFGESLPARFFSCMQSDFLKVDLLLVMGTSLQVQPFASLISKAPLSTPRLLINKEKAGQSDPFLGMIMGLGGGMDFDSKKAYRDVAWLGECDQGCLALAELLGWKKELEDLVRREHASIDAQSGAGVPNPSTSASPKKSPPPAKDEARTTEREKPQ
Summary of the method: as §1

Row | Structure (SMILES) | IC50 [µM]
2 | Cc1ccc(-c2nc3c(N)ncnc3n2[C@@H]2O[C@H](COP(=O)(O)OP(=O)([O-])OC[C@H]3O[C@@H]([n+]4cccc(C(N)=O)c4)[C@H](O)[C@@H]3O)[C@@H](O)[C@H]2O)cc1 | 52
3 | NC(=O)c1ccc[n+]([C@@H]2O[C@H](COP(=O)([O-])OP(=O)(O)OC[C@H]3O[C@@H](n4c(-c5ccc(Cl)cc5)nc5c(N)ncnc54)[C@H](O)[C@@H]3O)[C@@H](O)[C@H]2O)c1 | 35
4 | COc1ccc(-c2nc3c(N)ncnc3n2[C@@H]2O[C@H](COP(=O)(O)OP(=O)([O-])OC[C@H]3O[C@@H]([n+]4cccc(C(N)=O)c4)[C@H](O)[C@@H]3O)[C@@H](O)[C@H]2O)cc1 | 43
5 | NC(=O)c1ccc[n+]([C@@H]2O[C@H](COP(=O)([O-])OP(=O)(O)OC[C@H]3O[C@@H](n4c(-c5ccccc5)nc5c(N)ncnc54)[C@H](O)[C@@H]3O)[C@@H](O)[C@H]2O)c1 | 123

Now those with a lower IC50, led by results:

Row | IC50 [µM] | Structure (SMILES)
6 | 28 | NC(=O)c1ccc[n+]([C@@H]2O[C@H](COP(=O)([O-])OP(=O)(O)OC[C@H]3O[C@@H](n4c(Br)nc5c(N)ncnc54)[C@H](O)[C@@H]3O)[C@@H](O)[C@H]2O)c1
7 | 29 | Nc1ncnc2c1nc(-c1ccccc1)n2[C@@H]1O[C@H](COP(=O)(O)O)[C@@H](O)[C@H]1O
